Test results as given in ChEMBL document CHEMBL1681634, “Acyloxy nitroso compounds as nitroxyl (HNO) donors: kinetics, reactions with thiols, and vasodilation properties” (J Med Chem, 2011).
Structures can show the parent of a compound that is named as a salt. Values belong to the compound of their own block, whether it stands above or below them. Active and inactive are the calls of the source. The calls are words filed in the database; no cut-off is given here.

Tests used:
[1] = tested on: Thoracic aorta; assay: Potentiation of Angeli's salt induced- vasodilatory activity in Sprague-Dawley rat thoracic aorta at 1 mM; assay type: functional, tissue-based
In short: (§1)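 Male Sprague-Dawley rat (200-250 g) thoracic aorta rings, 2-4 mm, in Krebs-Henseleit buffer at 37°C, pH 7.45, 2 g basal tension, 1 hr equilibration, 70 mM KCl viability check. Pretreated with L-NAME (100 μM) and indomethacin (5 μM), then preconstricted with phenylephrine (100 nM). Donors added cumulatively; relaxation is delta tension as percent of maximal PE constriction. Sigmoidal fits by non-linear regression give EC50.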

[2] = tested on: Thoracic aorta; assay: Potentiation of 1-Nitrosocyclohexyl trifluoroacetate induced- vasodilatory activity in Sprague-Dawley rat thoracic aorta at 1 mM; assay type: functional, tissue-based; in short: as §1
[3] = tested on: Thoracic aorta; assay: Potentiation of 1-Nitrosocyclohexyl acetate induced- vasodilatory activity in Sprague-Dawley rat thoracic aorta at 1 mM; assay type: functional, tissue-based; in short: as §1
[4] = tested on: Thoracic aorta; assay: Potentiation of MahmaNonoate induced- vasodilatory activity in Sprague-Dawley rat thoracic aorta at 1 mM; assay type: functional, tissue-based; in short: as §1
[5] = tested on: Thoracic aorta; assay: Vasodilatory activity in Sprague-Dawley rat thoracic aorta assessed as relaxation of phenylephrine-induced vasoconstriction at 0.01 nM to 100 uM; assay type: functional, tissue-based; in short: as §1
[6] = tested on: Thoracic aorta; assay: Vasodilatory activity in Sprague-Dawley rat thoracic aorta assessed as relaxation of phenylephrine-induced vasoconstriction compound treated 5 mins after 1 uM soluble guanylate cyclase inhibitor ODQ treatment; assay type: functional, tissue-based; in short: as §1
[7] = tested on: Thoracic aorta; assay: Vasodilatory activity in Sprague-Dawley rat thoracic aorta assessed as relaxation of phenylephrine-induced vasoconstriction compound treated 5 mins after 200 uM NO-scavenger C-PTIO treatment; assay type: functional, tissue-based; in short: as §1
[8] = tested on: Thoracic aorta; assay: Inhibition of Angeli's salt induced- vasodilatory activity in Sprague-Dawley rat thoracic aorta at 0.1 to 1 mM; assay type: functional, tissue-based; in short: as §1
[9] = tested on: Thoracic aorta; assay: Inhibition of 1-Nitrosocyclohexyl trifluoroacetate induced- vasodilatory activity in Sprague-Dawley rat thoracic aorta at 0.1 to 1 mM; assay type: functional, tissue-based; in short: as §1
[10] = tested on: Thoracic aorta; assay: Inhibition of 1-Nitrosocyclohexyl acetate induced- vasodilatory activity in Sprague-Dawley rat thoracic aorta at 0.1 to 1 mM; assay type: functional, tissue-based; in short: as §1
[11] = tested on: Thoracic aorta; assay: Vasodilatory activity in Sprague-Dawley rat thoracic aorta assessed as relaxation of phenylephrine-induced vasoconstriction at 0.01 nM to 1 uM in presence of 21% oxygen; assay type: functional, tissue-based; in short: as §1
[12] = tested on: Thoracic aorta; assay: Vasodilatory activity in Sprague-Dawley rat thoracic aorta assessed as relaxation of phenylephrine-induced vasoconstriction at 0.01 nM to 1 uM in presence of 1% oxygen; assay type: functional, tissue-based; in short: as §1
[13] = tested on: Thoracic aorta; assay: Vasodilatory activity in Sprague-Dawley rat thoracic aorta assessed as relaxation of phenylephrine-induced vasoconstriction at 0.01 nM to 1 uM in presence 100 U/ml SOD at 21% oxygen; assay type: functional, tissue-based; in short: as §1
[14] = species on record: Rattus norvegicus; assay: Vasodilatory activity in rat aorta assessed as relaxation of phenylephrine-induced vasoconstriction
[15] = species on record: Rattus norvegicus; assay: Vasodilatory activity in rat thoracic aorta assessed as relaxation of phenylephrine-induced vasoconstriction
[16] = species on record: Rattus norvegicus; assay: Ratio of compound EC50 to Angeli's salt EC50 for vasodilatory activity in rat aorta
[17] = species on record: Rattus norvegicus; assay: Ratio of compound EC50 to Angeli's salt EC50 for vasodilatory activity in rat thoracic aorta

Structure (SMILES): CC(=O)N[C@@H](CS)C(=O)O
- Activity [1]: Active
- Activity [2]: Active
- Activity [3]: inactive
- Activity [4]: inactive

Structure (SMILES): CNCCCCCCN(C)N(O)N=O
- Activity [5]: Dose-dependent effect
- Activity [6]: inactive
- Activity [7]: inactive
- Activity [3]: inactive
- Activity [4]: inactive

Structure (SMILES): N[C@@H](CCC(=O)N[C@@H](CS)C(=O)NCC(=O)O)C(=O)O
- inhibition [8]: Active
- inhibition [9]: Active
- inhibition [10]: inactive

- EC50 [14]: 10000 nM
- EC50 [15]: 10000 nM
Structure (SMILES): CC(=O)OC1(N=O)CCCCC1 [1-NITROSOCYCLOHEXYL ACETATE]
- Activity [5]: Dose-dependent effect
- Activity [6]: inactive
- Activity [7]: inactive
- Activity [11]: Active
- Activity [12]: Active
- Activity [13]: Active
- Activity [3]: inactive
- Activity [4]: inactive
- inhibition [10]: inactive

- EC50 [14]: 880 nM
- EC50 [15]: 880 nM
Structure (SMILES): O=NC1(OC(=O)C(F)(F)F)CCCCC1 [1-NITROSOCYCLOHEXYL TRIFLUOROACETATE]
- Activity [5]: Dose-dependent effect
- Activity [6]: inactive
- Activity [7]: inactive
- Activity [11]: Active
- Activity [12]: Active
- Activity [13]: Active
- Activity [1]: Active
- Activity [2]: Active
- inhibition [8]: Active
- inhibition [9]: Active
- Ratio EC50 [16]: 10
- Ratio EC50 [17]: 10

- EC50 [14]: 82 nM
- EC50 [15]: 82 nM
Structure (SMILES): [O-][N+]([O-])=NO [ANGELI'S SALT]
- Activity [5]: Dose-dependent effect
- Activity [6]: inactive
- Activity [7]: inactive
- Activity [11]: Active
- Activity [12]: inactive
- Activity [13]: Active
- Activity [1]: Active
- Activity [2]: Active
- inhibition [8]: Active
- inhibition [9]: Active
